Kir21 block: blocks the mouse Kir2.1 inward-rectifier potassium channel. P35561. HEK293-Kir2.1, FluxOR thallium flux fluorescence; stronger effect = lower value. B-score at 10 µM. 0.85% of 310,000 active. AID 1672;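 active = fluorescence ratio B-score at or below minus 3 SD of library scores, with starting-brightness B-score within 2 SD, cut at about -4.2 in these data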;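 also: channel flux triggered by added potassium and thallium sulfate stimulus; B-score of peak minus minimum fluorescence over baseline after thallium stimulus; more negative B-score means stronger Kir2.1 block with less thallium influx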
hERG rescue: shields human hERG channel from block by proarrhythmic agents; activation (rescue from dofetilide block), less the hit threshold, % at 10 µM; AID 1511; CHO-hERG, FluxOR thallium flux, dofetilide IC70 present; 0.51% of 310,000 active; Q12809;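 active = activation above the mean of controls blocked by dofetilide plus 5 SD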;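 also: thallium influx through hERG after potassium depolarization seen as dye fluorescence rise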
KCNK9 block: blocks the human KCNK9 two-pore domain potassium channel; HEK293 KCNK9, FluxOR thallium flux fluorescence; stronger effect = lower value; B-score at 10 µM; 1.2% of 310,000 active; AID 488922;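 active = ratio B-score over 3 SD below the library mean, with starting fluorescence within 5 SD of its mean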;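 also: negative B-score means less thallium flux so channel inhibition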
KCNK3 inh: human KCNK3 channel inhibition, primary screen; O14649; CHO-KCNK3 thallium flux, FluxOR fluorescence; stronger effect = lower value; B-score at 10 µM; 0.84% of 340,000 active; AID 602410;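 active = B-score under library mean minus 4 SD, starting fluorescence ratio at most library mean plus 5 SD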;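 also: more negative B-score means stronger inhibition of thallium flux through KCNK3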
Target sequence (O14649 whole entry, looked up): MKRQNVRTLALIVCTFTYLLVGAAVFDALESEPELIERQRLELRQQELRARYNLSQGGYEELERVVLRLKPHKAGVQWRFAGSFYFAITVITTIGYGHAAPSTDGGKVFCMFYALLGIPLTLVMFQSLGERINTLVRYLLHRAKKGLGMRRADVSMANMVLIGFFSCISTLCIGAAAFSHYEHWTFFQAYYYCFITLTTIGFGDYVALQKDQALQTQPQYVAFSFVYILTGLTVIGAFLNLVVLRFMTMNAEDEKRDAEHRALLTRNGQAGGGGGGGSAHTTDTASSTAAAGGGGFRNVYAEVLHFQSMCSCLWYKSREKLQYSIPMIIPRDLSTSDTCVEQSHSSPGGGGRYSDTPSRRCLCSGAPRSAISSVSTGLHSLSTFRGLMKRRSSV
KCNQ1 pot: human KCNQ1 channel potentiation or activation; 0.35% of 310,000 active; P51787; CHO-K1 KCNQ1, thallium flux FluxOR fluorescence; stronger effect = higher value; B-score at 10 µM;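 active = fluorescence ratio B-score, a plate-corrected score, at least three library SD, with initial intensity B-score within 5 SD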
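Doses: Single concentration per compound, DMSO matched to controls | Test system: KCNQ1-transfected CHO-K1 cells | Timing: 90 min dye loading and 20 min compound exposure, both at room temperature | Measured by: Kinetic FluxOR thallium fluorescence, 10-s 1-Hz baseline, 110-s post-stimulus read | Medium: Assay buffer with matched DMSO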
KCNQ1 inh: blocks the human KCNQ1 potassium channel. CHO-K1 KCNQ1, FluxOR thallium flux fluorescence; stronger effect = higher value. B-score at 10 µM. 1.3% of 310,000 active. AID 2642;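 active = compounds whose thallium flux B-score, printed positive for inhibition, exceeds three library SD while starting fluorescence stays within three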;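 also: channel opened by potassium depolarization with thallium stimulus after 20 min compound exposure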
* marks the source's active call; other numbers are inactive results; i = inactive; / = no result given; ! = a repeat was not active. In the library only some 3.7% were active in any assay of this set; here they are far more common.

SMILES	Kir21 block	hERG rescue	KCNK9 block	KCNK3 inh	KCNQ1 pot	KCNQ1 inh
O=C1NC(=O)C2(CCCCCCC2)N1	/	/	/	i	/	/
Oc1c(Br)cc(Br)cc1C=Nc1cccnc1	-0.86	-18	i	i	15*	i
N/C(CSc1nc(-c2ccccc2)c(-c2ccccc2)o1)=N\O	0.03	-12	-7.2*	i	i	8*
CC(C)(C)NC(=O)C(c1cccs1)N(Cc1ccco1)C(=O)c1csnn1 (configuration not stated)	-2.6	-8	i	i	i	i
C/C=C(\C)C(=O)OC1[C@H](OC(C)=O)C2(CO)C(CC1(C)C)C1=CCC3C4(C)CCC(O[C@@H]5O[C@H](C(=O)O)[C@@H](O[C@@H]6O[C@H](CO)[C@@H](O)[C@H](O)[C@H]6O)[C@H](O)[C@H]5O[C@H]5O[C@H](CO)[C@@H](O)[C@H](O)[C@H]5O)[C@](C)(CO)C4CCC3(C)[C@]1(C)C[C@H]2O (some centres not stated)	/	/	/	i	/	/
Cc1cc(OCC(=O)NCCCn2ccnc2)c2c(C)c(C)c(=O)oc2c1	-1.4	-3	i	i	i	i
Cc1cc(C)n(CCC(=O)N/N=C/c2ccc(Cl)c([N+](=O)[O-])c2)n1	-0.8	-12	i	i	i	7*
Cc1cc(C(=O)N2CCCC(N3CCN(c4ccccc4C)CC3)C2)nc(C)n1 (configuration not stated)	0.49	-9	i	i	i	i
CCC/C=C(\CCC)C(NC(=O)c1ccc(C(F)(F)F)cc1)c1ccccc1 (configuration not stated)	-0.06	-12	i	/	i	6*
O=C(COc1ccccc1)N(Cc1ccco1)c1ccc(O)cc1	-0.45	-2	i	i	i	i
COc1ccc(-c2ccc(/C=N/N3C(=O)C4C5C=CC(C6CC56)C4C3=O)o2)c([N+](=O)[O-])c1 (configuration not stated)	1.4	-16	i	i	i	i
CCOC(=O)c1cc(C(=O)NN)c(C)nc1C	1.6	-8	i	i	i	i
Cc1ccc(/C(O)=C/C(=O)C(=O)NNC(=O)C(O)(c2ccccc2)c2ccccc2)cc1	0.07	1	i	i	13*	i
O=C(CN(C(=O)CCC(=O)Nc1nccs1)c1cccc(F)c1)NCc1ccccc1	-0.05	-5	i	i	i	i
COc1ccc2nc(NC(=O)CN3CCOCC3)sc2c1	-1.2	7.3*	i	i	i	i
Cc1ccccc1C(=O)c1cccn1CC(=O)NCCCc1ccccc1	-0.01	-2	i	i	i	i
CCOc1ccc(NC(=O)COc2ccc(OC)cc2)cc1	-1.3	-8	i	i	i	i
COc1cccc(/C=C2\C(=O)N(c3cccc(C)c3)C(=O)c3ccccc32)c1	-9.2*	-10	i	i	i	i
COC(=O)c1ccccc1NC(=O)c1cn(-c2ccc(C)c(C)c2)c(=O)c2ccccc12	-1.6	-5	i	i	i	8*
O=C(O)CNS(=O)(=O)c1ccc(Br)s1	-1.1	-6	i	i	i	i
CC[n+]1c(/C=C2\C=C(C)CC(C)C2)sc2ccccc21 (configuration not stated)	-0.1	-23	i	i	i	6*
CC(C)(/C=N/NC(=O)CSCc1ccc(Cl)cc1)CCC#N	-1.1	5.1*	i	i	i	i
CO/N=C(/CS(=O)Cc1ccccc1Cl)c1ccc(Cl)cc1Cl (configuration not stated)	-5*	-1	i	i	i	i
Cc1ccc(NC(=O)CSCC(=O)Nc2cc(C(F)(F)F)ccc2N2CCOCC2)cc1	-1.2	-12	i	i	i	i
CCOC(=O)CSc1nnc(CNc2ccc(Cl)cc2)n1Cc1ccccc1	-2.5	-15	i	i	i	8*
SMILES	Kir21 block	hERG rescue	KCNK9 block	KCNK3 inh	KCNQ1 pot	KCNQ1 inh
Cc1ccc2nc(NC(=S)NC(=O)c3cccs3)sc2c1	-1.3	10*	i	i	17*	i
CCOc1ccc(N=Nc2ccc(O)c3ncccc23)cc1	1.7	11*	i	i	i	i
O=C(CSc1nc2ccc(Cl)cc2[nH]1)Nc1ccc2[nH]c(=O)[nH]c2c1	0.67	-18	i	i	i	i
CCC(C)(C)c1ccc(OCCCC[n+]2ccc(C)cc2)c(C(C)(C)CC)c1	-4.9*	-25	-7.7*	/	i	7*
Cc1ccc(C)c(S(=O)(=O)NCc2ccc(C(=O)N3CCCCC3C)cc2)c1 (configuration not stated)	-1.6	-14	-6.8*	i	i	i
CC(C)CCNC(=O)C(c1ccc(O)cc1)N(Cc1ccco1)C(=O)CCC(=O)Nc1nccs1 (configuration not stated)	1.8	-13	i	i	i	i
O=C(Nc1cccc2c1C(=O)NC2=O)c1cccnc1Cl	-0.66	6.1*	i	i	i	i
Cc1cc(OC(F)F)ccc1NC(=O)Nc1ccc([N+](=O)[O-])cc1	0.61	-11	i	i	i	6*
Cc1cccc(CSCCNC(=O)COc2ccc(Cl)cc2)c1	0.66	-6	i	i	i	i
O=C1NC(=Nc2ccccc2Cl)S/C1=C\c1cccc([N+](=O)[O-])c1O	0	-13	i	i	i	6*
CCOc1cc(C(=S)N2CCOCC2)ccc1OC	-0.89	-2	i	i	i	i
CCC(=O)OCCNc1cc(Sc2nccn2C)c2nonc2c1[N+](=O)[O-]	-2	-38	i	i	i	7*
COc1cccc(OC)c1OCCOCCN1CCN(C)CC1	0.01	19*	i	i	19*	i
CCOC(=O)N/N=C/c1c(C)nn(-c2ccccc2Cl)c1Cl	1.2	1	-8.1*	i	i	i
CCCOc1cccc(NC(=O)c2c(-c3ccccc3)noc2C)c1	-1.4	-7	i	i	i	i
COc1ccc(OCC(=O)Nc2cccc(-c3nc4ccccc4[nH]3)c2)cc1	-0.94	-8	i	i	i	i
CN(Cc1ccccc1)CC(O)COc1ccc(CNCc2cccnc2)cc1 (configuration not stated)	-0.22	-10	i	i	i	i
O/N=C(\CN1CCCCC1)c1ccccc1	-0.08	-5	i	i	i	i
Cc1ccc(OCc2cc(C(=O)NC3CCCCC3)no2)cn1	-0.16	-13	i	i	i	i
CCOC(=O)C1=C(C)N=C2SCCC(=O)N2[C@@H]1c1cccs1	-4.3*	-5	i	i	i	i
